A selection: hits, their analogues and other compounds. The true share with any hit is near 3.8%.
MPTP inh = mitochondrial permeability transition pore inhibitors, primary screen, biochemical, isolated mouse mitochondria, absorbance | AID 602449, 2012 | 360,000 tested, 1.4% active | inhibition, % at 10 µM | Ca2+ swelling absorbance, 30 min;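 active = inhibition of 50% or more, scaled per plate between neutral and stimulator controls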;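 also: 0% = DMSO wells given calcium and 100% = 1 mM EGTA wells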
OX1R antag-1 = antagonists of human orexin 1 receptor (OX1R); Orexin/Hypocretin receptor type 1 (Homo sapiens), O43613; OX1R-expressing cells, FRET antagonist read-out; inhibition, % at 6.6 µM; 330,000 tested, 1.8% active; in the data active = inhibition mostly above about 38%, no sharp cut-off; inactive = mostly below about 40%;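 also: 0% = agonist challenge alone and 100% = reference antagonist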
GPR7 antag = GPR7 receptor antagonists, primary screen, cell-based, fluorescence, single concentration; 290,000 tested, 1.1% active; GPR7-expressing cells, fluorescence antagonist assay; AID 1861, 2009; inhibition, % at 4.4 µM; Neuropeptides B/W receptor type 1 (Homo sapiens), P48145; in the data active = inhibition above about 16%, passing the limit was not always enough;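 also: cells stimulated with the agonist NPW; 0% = agonist with vehicle and 100% = vehicle without agonist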
Target sequence (P48145 whole entry, looked up): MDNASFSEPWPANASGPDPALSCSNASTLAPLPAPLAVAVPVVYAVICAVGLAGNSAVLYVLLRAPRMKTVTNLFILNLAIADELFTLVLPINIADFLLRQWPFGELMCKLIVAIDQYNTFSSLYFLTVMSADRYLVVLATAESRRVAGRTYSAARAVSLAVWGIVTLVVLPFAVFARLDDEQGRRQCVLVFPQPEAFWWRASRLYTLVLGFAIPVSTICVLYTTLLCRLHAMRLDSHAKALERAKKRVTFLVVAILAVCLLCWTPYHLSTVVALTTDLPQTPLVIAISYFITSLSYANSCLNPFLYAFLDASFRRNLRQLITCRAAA
CHO parental Ca = ATP-evoked calcium signal inhibitors, parental CHO, primary screen, counter-screen for OX1R antagonist project, cell-based, fluorescence, Fluo-8 calcium dye; parental CHO-K1, ATP-induced calcium, Fluo-8 fluorescence; inhibition, % at 5.6 µM; 330,000 tested, 0.63% active; AID 463079, 2010;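 active = inhibition above that plate's mean sample inhibition plus 3 SD, cut at about 26% in these data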;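 also: 0% = ATP-challenged DMSO wells and 100% = DMSO wells without ATP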
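Material: Parental CHO cells | Reagent: ATP | Compound dosing: Single nominal dose of 5.6 µM per compound | Detection: Intracellular calcium via Fluo-8 no-wash fluorescent dye | Read-out: % inhibition of ATP-induced calcium mobilization | Benchmarks: Low control ATP plus DMSO, high control DMSO only | Replicates: Singlicate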
OX1R antag-2 = OX1R (HCRTR1) antagonists, primary screen, fluorescence, CHO/OX1R cells, Fluo-8 calcium, orexin A; Orexin/Hypocretin receptor type 1 (Homo sapiens), O43613; Fluo-8 calcium fluorescence; inhibition, % at 5 µM; 330,000 tested, 0.43% active;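 active = inhibition above its plate's threshold, mean inhibition of all tested compounds on the plate plus 3 SD, cut at about 37% in these data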;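 also: 0% = orexin A challenge wells and 100% = SB-334867-A antagonist wells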
OX1R Ca confirm = OX1R (HCRTR1) antagonists, confirmation, fluorescence, CHO/OX1R cells, Fluo-8 calcium, orexin A; shares compounds with OX1R antag-2; orexin A calcium Fluo-8 fluorescence; inhibition, % at 5 µM; 1,100 tested, 38% active; AID 492963, 2010; in the data active = inhibition above about 29%;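 also: 0% = agonist challenge alone and 100% = reference antagonist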
CHO Ca counter = ATP-evoked calcium inhibition in parental CHO, counter-screen for OX1R antagonist project, cell-based, fluorescence, CHO-K1, triplicate; shares compounds with OX1R antag-2; ATP-induced calcium, Fluo-8 fluorescence; inhibition, % at 5.6 µM; 1,100 tested, 9.3% active;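 active = inhibition above a per-plate limit, the mean inhibition of that plate's test compounds plus 3 SD, cut at about 25% in these data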;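 also: 0% = ATP challenge with DMSO and 100% = DMSO without ATP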
OX1R HTRF conf = OX1R (HCRTR1) antagonists, confirmation, cell-based, HTRF; 1,800 tested, 49% active; OX1R-expressing cells, HTRF antagonist assay; shares compounds with OX1R antag-1; AID 492964, 2010; inhibition, % at 6.6 µM; in the data active = inhibition above about 55%;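 also: CHO cells expressing OX1R stimulated with orexin A at about EC80; 0% = agonist challenge alone and 100% = reference antagonist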
CHO-K1 HTRF cnt = signal inhibition in parental CHO-K1 cells, counter-screen for OX1R antagonist project, cell-based, HTRF. shares compounds with OX1R antag-1. HTRF counterscreen. inhibition, % at 6.6 µM. 1,800 tested, 48% active; in the data active = inhibition above about 17%;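 also: 0% = agonist challenge with vehicle and 100% = vehicle alone without agonist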
The depositor's hits bear a star; . = no result shown.

SMILES | MPTP inh | OX1R antag-1 | GPR7 antag | CHO parental Ca | OX1R antag-2 | OX1R Ca confirm | CHO Ca counter | OX1R HTRF conf | CHO-K1 HTRF cnt
CCN(CC)C(=O)CSc1nnc(COc2ccc(OC)cc2)n1N | -2 | 15 | -6 | 12 | -14 | . | . | . | .
CCOC(=O)c1ccc(NC(=O)COc2ccc(CNC3CCCCC3)cc2OC)cc1 | 5 | 5 | -2 | -1 | -3 | . | . | . | .
O=C(Nc1ccccc1)[C@@H]1CC=C[C@@H]2CCN(Cc3ccc(Cl)c(Cl)c3)C(=O)[C@@H]21 | 0 | 85* | . | -27 | 66* | 56* | -18 | 92* | 2
Cc1cc2nn(-c3ccccc3)nc2cc1NC(=O)c1cccs1 | 3 | 79* | 1 | -13 | 61* | 17 | 2 | 70* | 18*
Cn1c(SCc2ccc(F)cc2Cl)nc2ccccc2c1=O | 7 | 12 | . | -11 | 36 | 3 | -5 | . | .
CC(C)n1c(=O)c2ccccc2n1Cc1cn(Cc2cccs2)nn1 | -1 | . | . | . | . | . | . | . | .
CC(NS(=O)(=O)c1cccc(Cl)c1)C(=O)Nc1ccc(-c2nc3ccccc3s2)cc1 (configuration not stated) | 4 | 55 | -7 | -4 | 34 | 12 | -8 | . | .
CCn1cc(/C=C(\NC(=O)c2ccccc2OC)C(=O)N2CCOCC2)c2ccccc21 | 0 | . | . | . | . | . | . | . | .
CSc1ccc(CN(C)C(=O)c2cccc(S(=O)(=O)NCc3ccccc3)c2)cc1 | 0 | 50 | 8 | 14 | 40* | 27 | 5 | . | .
COc1cccc(-c2cc3nc(-c4ccccc4)cc(N4CCC5(CC4)OCCO5)n3n2)c1 | 2 | 43* | -8 | -13 | 46* | 18 | -2 | 53 | 10
Cc1ccc2sc3ccc(NC(=O)c4ccccc4Cl)cc3c(=O)c2c1 | 24 | 71* | -3 | -17 | 37 | 21 | 5 | 72* | 18*
CCc1nccn1S(=O)(=O)c1ccc2ccc(C)cc2c1 | -6 | 16 | -7 | -11 | 56* | 4 | 3 | . | .
O=c1[nH]cc(S(=O)(=O)N2CCOCC2)c(=O)[nH]1 | -1 | 5 | . | -1 | -7 | . | . | . | .
CC1CC(C)CN(C(=O)CNC(=O)c2sc3ccccc3c2Cl)C1 (configuration not stated) | 0 | 70* | . | -26 | 55* | 27 | -11 | 83* | 8
COc1cccc(C(=O)NCC2CCCN2S(=O)(=O)c2ccccc2)c1 (configuration not stated) | 0 | 49* | . | -30 | 40 | 13 | -18 | 63* | -6
Cc1ccc(NC(=O)c2ccc3ccccc3n2)nc1 | 1 | 87* | -4 | -19 | 39 | 38* | -12 | 97* | -3
CCCn1c(=N)n(CC(O)c2ccc(C)cc2)c2ccccc21 (configuration not stated) | 2 | 3 | -7 | -14 | -21 | . | . | . | .
CCN(CC)c1ccc(/C=N/NC(=O)c2nnn(-c3nonc3N)c2C(C)C)c(O)c1 | -1 | 96* | -19 | -2 | 59* | 16 | -10 | 69* | 5
O=C(CN1C(=O)/C(=C\c2cccc(Br)c2)Oc2ccccc21)NCC1CCCO1 (configuration not stated) | 1 | 67* | 4 | -23 | 32 | 79* | -13 | 90* | 1
CCOc1ccccc1C(=O)Nc1cc(OC)ccc1OC | 3 | 68* | -10 | -2 | 61* | 3 | -17 | 89* | -3
Nc1nc2ccc(-c3nc4ccccc4o3)cc2s1 | 0 | 97* | 2 | -12 | 72* | 32* | -4 | 89* | 5
COc1ccccc1NS(=O)(=O)c1ccc2oc(SC(C)C(=O)N3CCNC3=O)nc2c1 (configuration not stated) | 1 | 32* | . | -10 | 36 | 31* | -1 | 62* | -10
CCC(=O)N1CCN(c2ccc(NC(=O)c3ccco3)cc2Cl)CC1 | -2 | . | -9 | . | . | . | . | . | .
CCOc1ccc(/C=C2\SC(=S)NC2=O)cc1OC | 0 | 46 | -20 | 2 | -21 | . | . | . | .
COc1ccc(/C(C)=N/NC(=O)c2ccc(CSc3nncn3C)cc2)cc1 | 1 | 10 | 8 | 10 | -5 | . | . | . | .
SMILES | MPTP inh | OX1R antag-1 | GPR7 antag | CHO parental Ca | OX1R antag-2 | OX1R Ca confirm | CHO Ca counter | OX1R HTRF conf | CHO-K1 HTRF cnt
CCn1c2ccccc2c2nc3ccccc3nc21 | 0 | 93* | -5 | -5 | 27 | 43* | -11 | 93* | -6
CN(C(=O)COC(=O)c1ccc([N+](=O)[O-])cc1Cl)C1CCCCC1 | 2 | 67 | -3 | -16 | -22 | . | . | . | .
Cc1cc(NS(=O)(=O)c2ccc(NC(=O)CN3C(=O)NC(C)(c4ccccc4)C3=O)cc2)nc(C)n1 (configuration not stated) | -3 | 21 | . | -4 | 26 | 4 | 1 | . | .
CCSc1nnc(NC(=O)c2ccc3ccccc3n2)s1 | -6 | 94* | 8 | -1 | 79* | 43* | -2 | 92* | 7
CCOc1ccccc1NC(=O)C1CCCN1S(=O)(=O)c1ccccc1C(F)(F)F (configuration not stated) | -3 | 79* | . | -21 | 76* | 39* | -16 | 85* | -4
CC(=O)c1ccc(N2CCN(c3ccc(C(N)=O)cc3[N+](=O)[O-])CC2)cc1 | 3 | 17 | 3 | 4 | -5 | . | . | . | .
O=S(=O)(NCCOc1ccccc1Cl)c1ccc2oc3ccccc3c2c1 | 3 | 99* | -3 | 10 | 55* | 8 | -9 | 66* | -9
Cc1ccc(S(=O)(=O)N2CCCC2C(=O)Nc2nc3c(s2)CCCC3)cc1 (configuration not stated) | 3 | 78* | -16 | -18 | 44* | 31* | -14 | 93* | 1
COc1cccc(/C=N/NC(=O)c2nnn(-c3nonc3N)c2CN(C)c2ccccc2)c1 | -1 | 70* | -12 | 9 | 52* | 41* | -3 | 93* | -2
CCOc1ccc(NC(=S)N2CCN(S(=O)(=O)c3ccc(C)cc3)CC2)cc1 | -1 | 21 | -4 | -6 | 2 | . | . | . | .
COc1ccc(OC)c(S(=O)(=O)NCC(c2ccco2)N2CCc3ccccc32)c1 (configuration not stated) | 1 | 90* | . | -9 | 74* | 79* | -8 | 89* | 4
